In paper PMC7982424 (Acta Pharmaceutica Sinica. B, 2020):

Tests used:
[1] = system: HIV-1NL4-3; experiment: Anti-HIV-1 assay in TZM-GFP cells; assay type: cell-based; conditions: for inhibition at 2 µM: Human immunodeficiency virus 1, read-out: Inhibition at 2 μmol/L; for inhibition at 20 µM: Human immunodeficiency virus 1, read-out: Inhibition at 20 μmol/L
Summary of the method: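 TZM-GFP cells seeded at 1 × 10^4 per well; after 24 h, medium replaced with test compound at 20 μmol/L, with actives retested at 2 μmol/L. HIV-1NL4-3 (HEK 293FT-transfection stock, MT2-propagated, PEG-concentrated) added at MOI 1 24 h later. After 48 h, GFP-positive cells counted by imaging; inhibition relative to DMSO controls. Duplicates, at least two independent experiments.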

[2] = Cytotoxicity assay; assay type: cell-based; conditions: human, TZM-GFP cells
Summary of the method: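 TZM-GFP cells were plated at 1 × 10^4 cells per well and exposed continuously to increasing concentrations of test compound for 72 h. Viable cells were counted by XTT. CC50 came from a log(inhibitor) vs normalized response, variable-slope fit for each independent assay, then averaged. Runs were in duplicate across at least two independent experiments; mean ± SD.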

[3] = Microsomal stability assay, human liver microsomes; assay type: in vitro ADME; conditions: for half-life at 1 μmol/L: human, pH 7.4
[4] = Microsomal stability assay, mouse liver microsomes; assay type: in vitro ADME; conditions: for half-life at 1 μmol/L: mouse, pH 7.4

Row | Structure (SMILES) | Inhibition at 2 μmol/L ([1]; 2 μmol/L compound, HIV-1 in TZM-GFP cells) | CC50 at 72 h [2] [µM] | half-life at 1 μmol/L [3] [min] | half-life at 1 μmol/L [4] [min] | inhibition at 2 µM [1] [%] | inhibition at 20 µM [1] [%] | fold increase of half-life over PF74 in HLMs ([3]; relative to PF74) [fold] | fold increase of half-life over PF74 in MLMs ([4]; relative to PF74) [fold]
1 | Cc1cn(CC(=O)N[C@@H](Cc2ccccc2)C(=O)N(C)c2ccc(Cl)cc2)c(=O)[nH]c1=O [Compound 10, (S)-N-(4-Chlorophenyl)-N-methyl-2-(2-(5-methyl-2,4-dioxo-3,4-dihydropyrimidin-1(2H)-yl)acetamido)-3-phenylpropanamide] | exhibited inhibition | > 50 | 12 | 4.6 |  |  |  | 
2 | CN(C(=O)[C@H](Cc1ccccc1)NC(=O)CNC(=O)c1ccccc1)c1ccccc1 [Compound 18, (S)-N-(2-((1-(Methyl(phenyl)amino)-1-oxo-3-phenylpropan-2-yl)amino)-2-oxoethyl)benzamide] |  | > 50 | 15 | 3.6 | 15 | 96 |  | 
3 | Cc1ccc(N(C)C(=O)[C@H](Cc2ccccc2)NC(=O)CNC(=O)c2ccccc2)cc1 [Compound 19, (S)-N-(2-((1-(Methyl(p-tolyl)amino)-1-oxo-3-phenylpropan-2-yl)amino)-2-oxoethyl)benzamide] |  | > 50 | 22 | 5 |  |  |  | 
4 | CN(C(=O)[C@H](Cc1ccccc1)NC(=O)CNC(=O)c1ccccc1)c1ccc(Cl)cc1 [Compound 20, (S)-N-(2-((1-((4-Chlorophenyl)(methyl)amino)-1-oxo-3-phenylpropan-2-yl)amino)-2-oxoethyl)benzamide] |  | > 50 | 36 | 13 |  |  | 51 | 22
5 | CN(C(=O)[C@H](Cc1ccccc1)NC(=O)CNC(=O)c1ccccc1)c1cccc(F)c1 [Compound 23, (S)-N-(2-((1-((3-Fluorophenyl)(methyl)amino)-1-oxo-3-phenylpropan-2-yl)amino)-2-oxoethyl)benzamide] |  | > 50 | 12 | 3.6 | 3 | 94 |  | 
6 | CCN(C(=O)[C@H](Cc1ccccc1)NC(=O)CNC(=O)c1ccccc1)c1ccccc1 [Compound 26, (S)-N-(2-((1-(Ethyl(phenyl)amino)-1-oxo-3-phenylpropan-2-yl)amino)-2-oxoethyl)benzamide] |  | > 50 | 14 | 2.4 |  |  |  | 
